Experimental data reported in article PMC10032210 (Biomaterials, 2022).

Legend:
Cathepsin B = Cathepsin B (Homo sapiens, UniProt P07858); test: Cathepsin B-mediated hydrolysis of peptide constructs followed by HPLC; assay type: biochemical; conditions: Cathepsin B 1.34 × 10^−13 M, 25 °C, least-squares regression
Procedure, shortened: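 Substrate at 1·10^-7 M with cathepsin B (1.34·10^-13 M, activated by 1 mM DTT) in 50 mM sodium citrate pH 6.0, 1 mL, filter-sterilized, held dark at 25 °C. Repeated reversed-phase HPLC injections ran over ≥6× reaction half-life; UV detection at 220 nm. Percentage substrate remaining came from peak area versus known injected amount. Pseudo-first-order half-life given as mean ± SD; ≥3 repeats.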

HCT116 xenograft tumors = test: In vivo tumor uptake of GNRs, gold content by ICP-MS; design: species or system mice; conditions: CA074 10 mg/kg i.p., peptide GNR 8 OD i.v., 24 hr
Procedure, shortened: (§1)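 Male athymic Swiss nude mice carried bilateral subcutaneous HT29, HCT116 and DLD1 xenografts (1×10^6 cells in PBS). At 7–8 mm tumors, mice were randomized, n=4/group. CA074 10 mg/kg i.p. daily; 100 μL of 8 OD GNR i.v. by tail vein on day 3 of CA074. At 24 hr, tumors and organs were harvested, weighed, lyophilized and digested in aqua regia. Gold by ICP-MS per gram dry tissue; mean ± SEM, unpaired two-tailed t-test.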

HT29 = test: In vitro uptake of GNRs, gold content by ICP-MS; assay type: cell-based, Human; conditions: 10 μM CA074 for 12 hr, then peptide GNR 24 hr
Procedure, shortened: (§2)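 Cells in 10% FBS medium (HT29 McCoy's, MDA MB231 DMEM, PANC1 RPMI 1640) at 37 °C, 5% CO2. At 70% confluence: 10 μM CA074 for 12 hr, then 0.05 OD GNR in serum-free medium for 24 hr. Cells washed, trypsinized, pelleted, dried at 56 °C and digested in aqua regia (60 °C, 4 hr). Gold measured by ICP-MS against gold standards, normalized to cell count; mean ± SEM.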

PANC1 = test: In vitro uptake of GNRs, gold content by ICP-MS; assay type: cell-based, Human; conditions: 10 μM CA074 for 12 hr, then peptide GNR 24 hr
Procedure, shortened: as §2

HT29 xenograft tumors = test: In vivo tumor uptake of GNRs, gold content by ICP-MS; design: species or system mice; conditions: CA074 10 mg/kg i.p., peptide GNR 8 OD i.v., 24 hr
Procedure, shortened: as §1

MDAMB231 = test: In vitro uptake of GNRs, gold content by ICP-MS; assay type: cell-based, Human; conditions: 10 μM CA074 for 12 hr, then peptide GNR 24 hr
Procedure, shortened: as §2

degradation reaction half-life (t½) relative to native GFGFVG peptide (Cathepsin B) | Molecule | effect of inhibitor on peptide GNR uptake by xenograft tumors (ICP-MS) (HCT116 xenograft tumors) | change in peptide GNR uptake (ICP-MS) with CA074 compared to peptide GNRs alone (HT29) | change in peptide GNR uptake (ICP-MS) with CA074 compared to peptide GNRs alone (PANC1) | effect of inhibitor on peptide GNR uptake by xenograft tumors (ICP-MS) (HT29 xenograft tumors) | change in peptide GNR uptake (ICP-MS) with CA074 compared to peptide GNRs alone (MDAMB231)
about three-fold higher | MeO-PEG20k-GGFGFVGGR9WC |  |  |  |  | 
 | CCCNC(=O)[C@H]1O[C@@H]1C(=O)N[C@H](C(=O)N1CCC[C@H]1C(=O)O)[C@@H](C)CC [CA074] | abrogates the increased uptake | two-fold reduction | two-fold reduction | abrogates the increased uptake | two-fold reduction
nearly three-fold | MeO-PEG20k-GFGFVG [PEGylated GFGFVG] |  |  |  |  | 
